# Assay results from different studies.
# CDK4: Cyclin-dependent kinase 4 (CDK4, Homo sapiens, UniProt P11802)
# CDK4 with cyclin D1: Cyclin-dependent kinase 4, with cyclin D1 (CDK4, Homo sapiens, UniProt P11802)
# CDK4 with cyclin D3: Cyclin-dependent kinase 4, with cyclin D3 (CDK4, Homo sapiens, UniProt P11802)
Structure (SMILES),target,effect on,action,technique,tested at,endpoint,result
CCCCC(=O)Nc1ccc(-c2ccc3ncn(CCC)c(=O)c3c2)cn1,CDK4,binding,,competition with immobilised ligand,0.5 µM,remaining binding,100%
C=CC(=O)N1CCC([C@@H]2CCNc3c(C(N)=O)c(-c4ccc(Oc5ccccc5)cc4)nn32)CC1,CDK4 with cyclin D1,enzyme activity,inhibitor,,1 µM,inhibition,0%
C1=C/COCc2cc(ccc2OCCN2CCCC2)Nc2nccc(n2)-c2cccc(c2)COC/1,CDK4 with cyclin D1,binding,,,0.1 µM,remaining binding,48%
C[C@]1(O)CCCN(c2nc(Nc3ccc(S(=O)(=O)N[C@H]4CC[C@H](CN5CCN(c6ccc(C7CCC(=O)NC7=O)cc6F)CC5)CC4)cc3F)ncc2C(F)(F)F)C1 (some centres unmarked),CDK4 with cyclin D3,binding,,competition with immobilised ligand,1 µM,remaining binding,96%
CC#CC(=O)N1CCC[C@H]1c1nc(-c2ccc(C(=O)Nc3ccccn3)cc2)c2c(N)nccn12,CDK4,enzyme activity,inhibitor,,1 µM,inhibition,0%
C[C@]1(O)CCCN(c2nc(Nc3ccc(S(=O)(=O)N[C@H]4CC[C@H](CN5CCN(c6ccc(C7CCC(=O)NC7=O)cc6F)CC5)CC4)cc3Cl)ncc2C(F)(F)F)C1 (some centres unmarked),CDK4 with cyclin D1,binding,,competition with immobilised ligand,1 µM,remaining binding,91%
CO[C@@H]1[C@H](N(C)C(=O)c2ccccc2)C[C@H]2O[C@]1(C)n1c3ccccc3c3c4c(c5c6ccccc6n2c5c31)C(=O)NC4,CDK4 with cyclin D1,enzyme activity,inhibitor,,1 µM,inhibition,4%
COc1ccc2[nH]c3c4[nH]c5ccc(OC)cc5c4c4c(c3c2c1)C(=O)NC4=O,CDK4 with cyclin D1,binding,,,1 µM,remaining binding,82%
CNS(=O)(=O)c1ccc(Nc2ncc(C(F)(F)F)c(N3CCC[C@](C)(O)C3)n2)c(C)c1,CDK4 with cyclin D1,binding,,competition with immobilised ligand,1 µM,remaining binding,46%
CC(C)S(=O)(=O)c1ccc2nccc(Nc3ccc4sc(C5CCCC5)nc4c3)c2c1,CDK4 with cyclin D3,enzyme activity,inhibitor,,1 µM,activity vs control,102%
CN1CCN(C(=O)c2ccc(NC(=O)Nc3ccc(N(C)c4ccnc(Nc5ccc(CS(C)(=O)=O)cc5)n4)cc3)cc2)CC1,CDK4,binding,,,1 µM,remaining binding,83%
